High-throughput results deposited in PubChem BioAssay by The Scripps Research Institute Molecular Screening Center.
This is a sample that favours compounds with a hit; in the whole collection about 4.5% have one here.
OX1R antag-1 = antagonists of human orexin 1 receptor; inhibition, % at 5 µM; CHO/OX1R cells, Fluo-8 calcium fluorescence, orexin A; 330,000 compounds, 0.43% hits;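 active = inhibition above its plate's threshold, mean inhibition of all tested compounds on the plate plus 3 SD, cut at about 37% in these data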
OX1R antag-2 = blocks the human orexin 1 receptor | 330,000 compounds, 1.8% hits | O43613 | inhibition, % at 6.6 µM | AID 485270 | OX1R-expressing cells, FRET antagonist read-out; in the data active = inhibition mostly above about 38%, no sharp cut-off; inactive = mostly below about 40%
CHO parental Ca = counter-screen for OX1R antagonists: effect in parental CHO cells; 330,000 compounds, 0.63% hits; inhibition, % at 5.6 µM; parental CHO-K1, ATP-induced calcium, Fluo-8 fluorescence; AID 463079;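 active = inhibition above that plate's mean sample inhibition plus 3 SD, cut at about 26% in these data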
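Material: parental CHO cells / Compound: single nominal dose of 5.6 µM per compound / Signal: Fluo-8 fluorescence / Replicates: singlicate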
TAAR1 antagonist = antagonists of human TAAR1. Q96RJ0. CHO RD-HGA16 TAAR1, Fluo-8 calcium fluorescence, antagonist. inhibition, % at 3 µM. 360,000 compounds, 1.5% hits. AID 624466;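 active = inhibition above a per-plate cutoff, the mean inhibition of test compounds on that plate plus 3 SD, cut at about 49% in these data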
Target sequence (Q96RJ0 whole entry, looked up): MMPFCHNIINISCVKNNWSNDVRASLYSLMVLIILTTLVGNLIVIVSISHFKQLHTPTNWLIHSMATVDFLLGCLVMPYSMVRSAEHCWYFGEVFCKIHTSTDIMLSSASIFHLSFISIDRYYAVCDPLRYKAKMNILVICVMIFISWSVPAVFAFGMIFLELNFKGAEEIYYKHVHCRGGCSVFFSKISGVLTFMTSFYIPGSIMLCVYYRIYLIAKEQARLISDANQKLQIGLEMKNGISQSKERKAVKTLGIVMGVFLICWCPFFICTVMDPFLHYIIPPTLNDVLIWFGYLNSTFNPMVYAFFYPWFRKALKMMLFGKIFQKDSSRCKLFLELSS
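Test system: CHO RD-HGA16 cells bearing hTAAR1 | Reagent: β-PEA, EC80 | Compound dosing: 3 µM, single point | Schedule: Dye loading 75 min at 37 °C, then 30 min room temperature | Signal: Calcium fluorescence with Fluo-8 | Evaluation: Percent inhibition of PEA-evoked calcium signal, max/basal emission ratio | Control set: DMSO-only wells and EC80 β-PEA-stimulated wells | Repeats: Singlicate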
GPR7 antagonist = human neuropeptides B/W receptor 1 antagonism | P48145 | GPR7-expressing cells, fluorescence antagonist assay | inhibition, % at 4.4 µM | 290,000 compounds, 1.1% hits | AID 1861; in the data active = inhibition above about 16%, passing the limit was not always enough;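 note: cells stimulated with the agonist NPW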
Target sequence (P48145 whole entry, looked up): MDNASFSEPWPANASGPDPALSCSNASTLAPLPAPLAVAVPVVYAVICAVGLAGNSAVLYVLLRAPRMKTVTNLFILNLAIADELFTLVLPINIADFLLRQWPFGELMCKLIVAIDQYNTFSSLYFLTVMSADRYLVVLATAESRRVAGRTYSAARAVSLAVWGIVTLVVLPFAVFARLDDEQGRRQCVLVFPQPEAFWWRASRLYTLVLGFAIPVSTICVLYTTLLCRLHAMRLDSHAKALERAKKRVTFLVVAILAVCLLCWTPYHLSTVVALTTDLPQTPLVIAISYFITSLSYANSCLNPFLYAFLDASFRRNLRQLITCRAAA
TAAR1 agonist = human TAAR1 agonism | Q96RJ0 | CHO RD-HGA16 TAAR1, Fluo-8 calcium fluorescence; vehicle wells 0%, saturating PEA agonist 100% | activation, % at 3 µM | 360,000 compounds, 0.99% hits;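 active = activation above the mean activation of all test compounds in the run plus 3 SD, cut at about 38% in these data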
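System: CHO-derived RD-HGA16 cells with stable Gα16 and human TAAR1. Times: 17-24 h plating, Fluo-8 75 min 37 °C, 30 min RT. Measured by: calcium-sensitive Fluo-8 signal, excitation 470-495, emission 515-575 nm. Read-out basis: % activation relative to PEA EC100 response. Control set: DMSO and PEA EC100. Repeats: no replicates (n 1).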
TAAR1 ag confirm = confirmation of human TAAR1 agonists. AID 651783. activation, % at 3 µM. 2,400 compounds, 82% hits. CHO RD-HGA16 TAAR1, Fluo-8 calcium fluorescence; scaled: DMSO 0%, maximal phenethylamine 100%. shares compounds with TAAR1 agonist;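 active = activation above a cutoff set at the run's mean compound activation plus 3 SD, cut at about 39% in these data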
Ga16 nonsel ag = counter-screen for TAAR1 agonists: nonselective agonists in parental cells. AID 651787. 2,400 compounds, 50% hits. activation, % at 3 µM. CHO-Ga16 parental, Fluo-8 calcium fluorescence; normalized to maximal ATP response, DMSO zero. shares compounds with TAAR1 agonist;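 active = activation above the run cutoff, the mean activation over all tested wells plus 3 SD, cut at about 12% in these data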
TAAR1 desensitize = TAAR1 response desensitization, agonist counter-screen. shares compounds with TAAR1 agonist. CHO RD-HGA16 hTAAR1, Fluo-8 calcium, beta-PEA response inhibition. inhibition, % at 3 µM. 2,400 compounds, 46% hits;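 active = inhibition above the run cutoff, the mean inhibition of all test compounds plus 3 SD, cut at about 49% in these data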;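 note: beta-PEA stimulus applied at its EC80; loss of beta-PEA calcium signal after compound pretreatment read as receptor desensitization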
Ga16 nonsel ant = nonselective Ga16 antagonism, counter-screen. shares compounds with TAAR1 agonist. CHO-Ga16 ATP-induced calcium, Fluo-8 fluorescence. inhibition, % at 3 µM. 2,400 compounds, 39% hits;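 active = inhibition above the plate's mean compound inhibition plus 3 SD, computed per plate, cut at about 22% in these data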
Hits are given with their value; n = inactive; x = not tested or not shown.

SMILES	OX1R antag-1	OX1R antag-2	CHO parental Ca	TAAR1 antagonist	GPR7 antagonist	TAAR1 agonist	TAAR1 ag confirm	Ga16 nonsel ag	TAAR1 desensitize	Ga16 nonsel ant
CC(=O)c1sc2nc(SCC(=O)NCCc3ccccc3)[nH]c(=O)c2c1C	n	n	n	n	n	89.7	96.8	19.1	56.3	n
Cc1cc(C(=O)CN2C(=O)C(=O)N(C3CCCC3)C2=O)c(C)n1CCc1ccc(F)cc1	n	n	n	n	x	72	82	n	54	n
Cc1cc(Cl)ccc1NC(=O)CCC(=O)N/N=C/c1cccnc1	x	x	x	n	n	n	x	x	x	x
OCCNc1nc(Nc2ccc(O)cc2)nc2ccccc12	n	n	n	59	n	88	97	n	95	n
Cc1nn(CC(=O)NCCc2cccs2)c(=O)c2cc3ccccc3n12	n	n	n	n	n	48	38	n	n	n
Nc1ccc2c3c(ccc([N+](=O)[O-])c13)CC2	x	x	x	n	x	n	x	x	x	x
CC(=O)c1cccc(OCC(O)CNCC2COc3ccccc3O2)c1 (stereo not drawn)	n	n	n	n	n	46	70	n	n	n
CC1CCC2(CC1)NC(=O)N(CC(=O)N1CCN(c3ccccc3)CC1)C2=O (stereo not drawn)	n	n	n	n	x	n	x	x	x	x
CC(C)(C)C1CCc2onc(C(=O)NC3CCCC3)c2C1 (stereo not drawn)	n	n	n	n	n	45	71	39	n	n
C[C@@H]1CNCCN1c1ccc(N2CCS(=O)(=O)CC2)c(C#N)c1	x	x	x	n	x	n	x	x	x	x
Cc1cnn(C(=S)NCCc2ccccc2)c1	n	n	n	n	n	48	n	n	n	n
Cc1ccc(-c2nn(-c3ccccc3)cc2CSC(=N)N)cc1	n	n	n	n	n	76	84	27	n	25
Cc1ccccc1-n1c(-c2ccc(Cl)cc2)cnc1SCC(=O)NC1CCS(=O)(=O)C1 (stereo not drawn)	n	n	n	n	n	n	x	x	x	x
CCCc1c2ccccc2nc2ccccc12	n	n	n	n	n	70	n	n	n	n
O=C(Nc1cccn(Cc2ccccc2)c1=O)NC1CCCCC1	n	n	n	n	n	43	77	40	n	n
O=C(CNC(=O)c1ccccc1F)N/N=C\C=C\c1ccccc1	n	n	n	n	n	42	67	n	56	n
Oc1ccc(CN2CCc3ccccc3C2)c2cccnc12	n	n	n	62	n	81	77	n	n	n
CN1CCN(NC(=O)/C=C/c2cccc(Cl)c2)CC1	n	n	n	n	n	n	x	x	x	x
CC(C)(C)OC(=O)NCCCC[C@@H](C(=O)NCCCCCCCCCCC(=O)N1CCN(C(=O)OC(C)(C)C)CC1)n1cc(CCO)nn1	n	n	n	n	x	n	x	x	x	x
O=C(NCCN1C(=O)S/C(=C\c2cccs2)C1=O)c1ccco1	n	n	n	n	n	n	x	x	x	x
N#Cc1nc(-c2cccs2)oc1NCCc1ccccc1	n	n	n	n	n	51	49	n	n	n
O=C(NCC(=O)N1CCN(C(c2ccccc2)c2ccccc2)CC1)c1ccccc1Br	x	x	x	n	x	n	x	x	x	x
CCN(c1cccc(C)c1)c1nc2ccsc2c(=O)s1	n	n	n	n	n	n	x	x	x	x
COc1ccc(OC)c(S(=O)(=O)NCc2nc3nc(C)cc(C)n3n2)c1	n	n	n	n	n	n	x	x	x	x
Cc1nn(C(=O)CCC(=O)NCCc2ccccc2)c2ccccc12	n	n	n	x	n	x	x	n	x	n
SMILES	OX1R antag-1	OX1R antag-2	CHO parental Ca	TAAR1 antagonist	GPR7 antagonist	TAAR1 agonist	TAAR1 ag confirm	Ga16 nonsel ag	TAAR1 desensitize	Ga16 nonsel ant
Cc1ccc(NS(=O)(=O)c2ccc(C(=O)N3CCCCCC3)cc2)cc1	n	n	n	n	x	86	80	52	n	39
O=C(COc1ccccc1)Nc1cccc(-c2nn[nH]n2)c1	n	n	n	n	n	n	x	x	x	x
COc1ccc(NC(=O)COC(=O)CNS(=O)(=O)/C=C/c2ccccc2)cc1OC	n	n	n	n	x	n	x	x	x	x
COC(=O)C1=NN(C(=O)c2cccc(Br)c2)C(O)(c2ccc(Cl)cc2)C1 (stereo not drawn)	n	50	n	71	n	93	95	67	76	62
CCC(C)COC(c1ccccc1)(c1ccccc1)C(Oc1nc(C)cc(C)n1)C(=O)O (stereo not drawn)	n	n	n	n	n	81	128	86	n	n
CCCCCOc1ccc(Br)cc1CSC(=N)N	x	x	x	93	72	93	106	60	102	71
COc1ccccc1OCCSc1nc2ccccc2n1CCO	n	n	n	n	n	n	x	x	x	x
CC(=O)c1c(NCCc2ccccc2)nc(=S)n(-c2ccccc2)c1C	n	n	n	n	n	49.7	70.6	18.1	n	n
Cc1ccc(C(=O)NCC2CCCN2S(=O)(=O)c2ccc(C)cc2)cc1 (stereo not drawn)	n	n	n	n	x	n	x	x	x	x
CCN(CC)c1ccc2cc(-c3nnc(-c4ccc(Br)cc4)o3)c(=O)oc2c1	x	x	x	x	n	x	x	x	x	x
O=C(Nc1ccccc1)c1nnsc1S(=O)c1ccc(Cl)cc1 (stereo not drawn)	n	n	n	96	n	68	49	23	81	38
O=C(CNC(=O)c1cccc(Cl)c1)N/N=C/c1cccnc1	n	n	n	n	n	n	x	x	x	x
O=C(COC(=O)c1ccc([N+](=O)[O-])o1)NCc1ccccc1	n	n	n	n	x	n	x	x	x	x
